Activity calls are given as the source filed them. The calls are words filed in the database; no cut-off is given here.

Assay [1] deals with T1, Transient receptor potential cation channel subfamily V member 1 (Homo sapiens, UniProt Q8NER1). Briefly: Agonist activity at epsilon-epitope tagged TRPV1 receptor expressed in mouse NIH3T3 cells assessed as effect on 45Ca2+ influx by microplate liquid scintillation counter. Type of assay: functional, cell-based. Put shortly: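 NIH3T3 cells stably expressing ε-tagged TRPV1 were seeded the day before and grown at 35°C. Test compound given without capsaicin, top concentration 100 µM, 2% DMSO. 45Ca2+ uptake run 10 min at 20°C in Tris-HBSS (pH 7.5) with ascorbate, 10 µM Ca2+ and 0.8 mM Mg2+. Cells were washed, lysed in RIPA and counted by scintillation.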

The target in assay [2] is Transient receptor potential cation channel subfamily V member 1 (Rattus norvegicus) (UniProt O35433). Description: Agonist activity at TRPV1 receptor in E15 rat primary dorsal root ganglion cells assessed as effect on 45Ca2+ influx by microplate liquid scintillation counter. Type of assay: functional, tissue-based. Put shortly:
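DRGs from E15 rat embryos, enzymatically dissociated, grown 5–6 days at 35°C. Test compound given without capsaicin. 45Ca2+ uptake run 10 min at 20°C in Tris-buffered (pH 7.5) HBSS with 1 mM ascorbate, 10 µM CaCl2 and 0.8 mM MgCl2, with 0.5 µCi/well tracer. Cells were washed, lysed in RIPA and counted by scintillation.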

Assay [3] addresses T1, Transient receptor potential cation channel subfamily V member 1. Briefly: Agonist-enhancing activity in epsilon-epitope tagged TRPV1 receptor expressed in mouse NIH3T3 cells assessed as capsaicin-induced 45Ca2+ influx at 100 uM by microplate liquid scintillation counter relative to capsaicin alone. Type of assay: functional, cell-based. Put shortly: (§1)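 Stable ε-tagged TRPV1 NIH3T3 cells. Uptake with capsaicin 2 µM, 10 min at 20°C, 0.5 µCi/well 45Ca2+ in Tris-HBSS pH 7.5. Compound up to 100 µM, 2% DMSO, from 5 mM stocks, duplicate wells per concentration. Data normalized to capsaicin-only wells (100%). Variable-slope fit gave EC50 and ΔEmax; compounds too weak to fit were given ΔEmax at the top concentration.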

In assay [4] the target is Transient receptor potential cation channel subfamily V member 1 (Rattus norvegicus) (UniProt O35433). Description: Agonist-enhancing activity at TRPV1 receptor in E15 rat primary dorsal root ganglion cells assessed as capsaicin-induced 45Ca2+ influx by microplate liquid scintillation counter relative to capsaicin alone. Type of assay: functional, tissue-based. In short, it runs like this: (§2)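 E15 rat DRG cultures grown 5–6 days at 35°C. Uptake with capsaicin ~0.5 µM, 10 min at 20°C, 0.5 µCi/well 45Ca2+ in Tris-HBSS pH 7.5. Compound up to 50 µM, 0.2% DMSO, from 25 mM stocks. Counts normalized to in-plate capsaicin-only wells (100%, 4 wells). Variable-slope sigmoid fit gave EC50, Hill slope and ΔEmax.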

The target in assay [5] is T2, Adenosine receptor A3 (Rattus norvegicus) (UniProt P28647).
T2 sequence (whole entry): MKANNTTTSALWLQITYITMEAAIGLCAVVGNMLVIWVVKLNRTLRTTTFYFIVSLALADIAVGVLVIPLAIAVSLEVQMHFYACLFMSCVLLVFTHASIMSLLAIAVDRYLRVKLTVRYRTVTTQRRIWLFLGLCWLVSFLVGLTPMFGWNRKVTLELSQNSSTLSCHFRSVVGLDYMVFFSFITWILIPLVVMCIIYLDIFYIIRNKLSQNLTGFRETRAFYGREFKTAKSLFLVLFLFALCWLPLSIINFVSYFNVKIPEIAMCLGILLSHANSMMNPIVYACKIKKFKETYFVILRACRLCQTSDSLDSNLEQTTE
Description: Binding affinity to rat adenosine A3 receptor.

Assay [6] has as its target T1, Transient receptor potential cation channel subfamily V member 1. Description: Agonist-enhancing activity in epsilon-epitope tagged TRPV1 receptor expressed in mouse NIH3T3 cells assessed as capsaicin-induced 45Ca2+ influx by microplate liquid scintillation counter. Type of assay: functional, cell-based. Put shortly: as §1
The target of assay [7] is Transient receptor potential cation channel subfamily V member 1 (Rattus norvegicus) (UniProt O35433). Briefly: Agonist-enhancing activity at TRPV1 receptor in E15 rat primary dorsal root ganglion cells assessed as capsaicin-induced 45Ca2+ influx by microplate liquid scintillation counter. The format is functional, tissue-based. In short, it runs like this: as §2
Another assay has as its target T3, Adenosine receptor A3 (Homo sapiens, UniProt P0DMS8).
T3 sequence (P0DMS8 whole entry): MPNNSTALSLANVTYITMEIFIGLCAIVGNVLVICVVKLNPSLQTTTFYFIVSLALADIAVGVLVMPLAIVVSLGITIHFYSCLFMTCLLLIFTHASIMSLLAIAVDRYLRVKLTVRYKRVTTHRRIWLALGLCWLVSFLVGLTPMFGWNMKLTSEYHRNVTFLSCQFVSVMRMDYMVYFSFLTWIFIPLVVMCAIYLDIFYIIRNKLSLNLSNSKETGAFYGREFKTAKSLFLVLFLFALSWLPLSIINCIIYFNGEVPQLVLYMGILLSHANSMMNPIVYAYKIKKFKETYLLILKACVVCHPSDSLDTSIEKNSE
Briefly: Binding affinity to human adenosine A3 receptor.

T1 sequence (Q8NER1 whole entry): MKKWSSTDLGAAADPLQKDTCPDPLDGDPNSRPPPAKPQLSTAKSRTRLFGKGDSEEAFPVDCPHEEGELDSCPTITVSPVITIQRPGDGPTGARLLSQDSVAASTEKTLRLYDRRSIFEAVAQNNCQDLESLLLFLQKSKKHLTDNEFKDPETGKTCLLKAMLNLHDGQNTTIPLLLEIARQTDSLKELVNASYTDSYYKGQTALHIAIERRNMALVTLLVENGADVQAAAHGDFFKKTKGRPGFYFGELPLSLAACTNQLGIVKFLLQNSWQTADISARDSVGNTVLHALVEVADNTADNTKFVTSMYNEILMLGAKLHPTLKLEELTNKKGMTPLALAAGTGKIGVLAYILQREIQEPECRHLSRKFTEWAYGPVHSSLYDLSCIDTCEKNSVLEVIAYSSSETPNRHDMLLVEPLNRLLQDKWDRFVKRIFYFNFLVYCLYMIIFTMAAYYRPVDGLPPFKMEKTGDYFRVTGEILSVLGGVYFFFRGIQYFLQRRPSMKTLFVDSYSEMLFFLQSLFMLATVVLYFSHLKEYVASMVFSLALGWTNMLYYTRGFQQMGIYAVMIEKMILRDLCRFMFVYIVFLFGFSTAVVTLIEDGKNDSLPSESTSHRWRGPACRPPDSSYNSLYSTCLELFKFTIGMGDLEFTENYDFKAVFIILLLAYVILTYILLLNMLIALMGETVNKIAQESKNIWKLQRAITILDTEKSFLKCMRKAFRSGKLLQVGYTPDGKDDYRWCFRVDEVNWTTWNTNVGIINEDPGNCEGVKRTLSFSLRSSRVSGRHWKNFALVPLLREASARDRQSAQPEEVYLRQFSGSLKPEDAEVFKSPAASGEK
Transient receptor potential cation channel subfamily V member 1 (Rattus norvegicus), sequence (O35433 whole entry): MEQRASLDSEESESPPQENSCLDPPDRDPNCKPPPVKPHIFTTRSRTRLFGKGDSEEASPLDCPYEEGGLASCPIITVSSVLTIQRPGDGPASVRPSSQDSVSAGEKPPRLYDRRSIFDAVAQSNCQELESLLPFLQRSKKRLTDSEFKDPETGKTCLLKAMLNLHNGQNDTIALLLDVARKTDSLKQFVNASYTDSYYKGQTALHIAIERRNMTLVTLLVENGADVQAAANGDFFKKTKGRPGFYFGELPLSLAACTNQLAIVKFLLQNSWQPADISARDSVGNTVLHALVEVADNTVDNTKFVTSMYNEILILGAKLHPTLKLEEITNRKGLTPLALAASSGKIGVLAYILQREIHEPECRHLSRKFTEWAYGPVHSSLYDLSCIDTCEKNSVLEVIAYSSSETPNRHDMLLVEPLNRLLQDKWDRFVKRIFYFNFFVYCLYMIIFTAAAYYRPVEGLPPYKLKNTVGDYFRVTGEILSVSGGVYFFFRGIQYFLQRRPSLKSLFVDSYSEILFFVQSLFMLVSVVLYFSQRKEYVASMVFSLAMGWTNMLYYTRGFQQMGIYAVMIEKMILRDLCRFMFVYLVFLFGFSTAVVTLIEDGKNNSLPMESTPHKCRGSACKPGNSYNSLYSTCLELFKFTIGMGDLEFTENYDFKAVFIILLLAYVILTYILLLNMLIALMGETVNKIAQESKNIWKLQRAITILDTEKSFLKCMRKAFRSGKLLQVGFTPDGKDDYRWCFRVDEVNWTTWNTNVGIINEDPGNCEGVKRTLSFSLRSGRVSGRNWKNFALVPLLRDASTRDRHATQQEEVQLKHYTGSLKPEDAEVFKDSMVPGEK

In general, Emax refers to the greatest response seen or fitted, relative to the assay's reference. On to `CCOC(=O)C1=C(c2ccc(F)cc2)NC(C)=C(C(=O)SCC)C1C1CC1` (racemic), for which the result in assay [1] and in assay [2] was inactive. In assay [3], the Emax was determined as 175%.

Regarding `CCOC(=O)C1=C(c2ccc([N+](=O)[O-])cc2)NC(C)=C(C(=O)SCCc2ccccc2)C1CC` (racemic), the result in assay [1] and in assay [2] was inactive. Moreover, the values for the Emax in assay [3] and in assay [4] were 101% and 117%, respectively.

With `CCOC(=O)C1=C(c2ccc(C#N)cc2)NC(C)=C(C(=O)SCC)C1CC` (racemic), the outcome in assay [1] and in assay [2] was inactive. Moreover, the Emax in assay [3] turned out to be 129%.

In the case of `CCOC(=O)C1=C(c2ccccc2F)NC(C)=C(C(=O)SCCc2ccccc2)C1CC` (racemic), the result in assay [1] and in assay [2] was inactive. Also, the Emax in assay [3] stood at 117%.

For the compound `CCOC(=O)C1=C(c2ccccc2)N=C(CC)/C(=C(/O)SCC)C1CC` (centres undefined), the outcome in assay [1], in assay [2] and in assay [5] was inactive. In addition, the Emax in assay [3] is 257%.

One may read the EC50 as the concentration that produces a half-maximal response. As for `CCOC(=O)C1=C(C)NC(c2ccc(F)cc2)=C(C(=O)OCC)C1CC` (racemic), the outcome in assay [1] and in assay [2] was inactive. Also, the Emax came out at 372% in assay [3] and 175% in assay [4]. Further, the concentration for a half-maximal effect (EC50) in assay [6] worked out at 29.2 µM.

As for `CCOC(=O)C1=C(c2ccc3ccccc3c2)NC(C)=C(C(=O)SCC)C1CC` (racemic), the result in assay [1] and in assay [2] was inactive. Moreover, the Emax in assay [3] was 116%.

`CCCC1C(C(=O)SCCc2ccccc2)=C(C)NC(c2ccccc2)=C1C(=O)OCC` (racemic): the outcome in assay [1] and in assay [2] was inactive. The results for the Emax in assay [3] and in assay [4] were 360% and 231%, respectively. The half-maximal effective concentration (EC50) in assay [6] worked out at 27.6 µM.

On to `CCOC(=O)C1=C(C)NC(c2cccc(Cl)c2)=C(C(=O)OCC)C1CC` (racemic), for which the result in assay [1] and in assay [2] was inactive. Moreover, the Emax in assay [3] was 347%; in assay [4], 259%. The EC50 in assay [6] stood at 17.1 µM.

With `CCOC(=O)C1=C(c2ccccc2)N=C(C)/C(=C(/O)OCC)C1CC` (centres undefined), the result in assay [1], in assay [2] and in assay [5] was inactive. The Emax in assay [3] amounted to 383%.

Consider `CCCC1C(C(=O)OCC)=C(c2ccccc2)N=C(C)/C1=C(/O)SCC` (centres undefined), for which the outcome in assay [1], in assay [2] and in assay [5] was inactive. In addition, the maximal response (Emax) worked out at 364% in assay [3] and 318% in assay [4]. In assay [6], the EC50 is 22.4 µM.

With `CCOC(=O)C1=C(c2cccc(F)c2)NC(C)=C(C(=O)SCC)C1CC` (racemic), the outcome in assay [1] and in assay [2] was inactive. For the same compound, the results for the Emax in assay [3] and in assay [4] were 446% and 198%, respectively. Moreover, the EC50 in assay [6] was 21.8 µM.

Consider `CO/C(O)=C1\C(C)=NC(C)=C([N+](=O)[O-])[C@H]1c1ccccc1C(F)(F)F`, for which the outcome in assay [7] and in assay [6] was inactive.

For orientation: Ki means a measure of affinity in units of concentration, obtained from inhibition or displacement. In the case of `CCCC1=NC(c2ccccc2)=C(C(=O)OCC)C(CC)/C1=C(\O)SCC` (centres undefined), at Adenosine receptor A3, the Ki stood at 2.09 µM. Besides, the result in assay [1], in assay [2] and in assay [5] was inactive. Further, the Emax in assay [3] is 148%.

In the case of `CCOC(=O)C1=C(c2ccc(F)cc2)NC(C)=C(C(=O)SCC)C1CC` (racemic), the outcome in assay [1] and in assay [2] was inactive. The Emax in assay [3] was 409%. Also, the EC50 in assay [6] stood at 28.4 µM.

`COC(=O)C1=C(C)NC(C)=C(C(=O)OCCN(C)Cc2ccccc2)C1c1cccc([N+](=O)[O-])c1` (centres undefined): the outcome in assay [7] and in assay [6] was inactive.

For the compound `CCOC(=O)C1=C(c2ccc([N+](=O)[O-])cc2)NC(C)=C(C(=O)SCc2ccccc2)C1CC` (racemic), the outcome in assay [1] and in assay [2] was inactive. Besides, the Emax in assay [3] was 98%.

For `CCCC1C(C(=O)SCC)=C(C)NC(c2cccc(Cl)c2)=C1C(=O)OCC` (racemic), the outcome in assay [1] and in assay [2] was inactive. Also, the Emax in assay [3] is 177%.

For the compound `CCOC(=O)C1=C(c2ccccc2F)NC(C)=C(C(=O)SCC)C1CC` (racemic), the result in assay [1] and in assay [2] was inactive. In assay [3], the Emax was 198%.

As to `CCOC(=O)C1=C(C)NC(c2cccc(F)c2)=C(C(=O)OCC)C1CC` (racemic), the result in assay [1] and in assay [2] was inactive. Moreover, the Emax worked out at 403% in assay [3] and 206% in assay [4]. Besides, the EC50 in assay [6] stood at 26.7 µM.

In the case of `CCOC(=O)C1=C(c2ccccc2F)NC(C)=C(C(=O)SCc2ccccc2)C1CC` (racemic), the result in assay [1] and in assay [2] was inactive. Besides, the Emax in assay [3] is 123%.

Take `CCOC(=O)C1=C(c2ccc(F)cc2)NC(C)=C(C(=O)SCCc2ccccc2)C1CC` (racemic): the result in assay [1] and in assay [2] was inactive. Besides, the results for the Emax in assay [3] and in assay [4] were 232% and 148%, respectively. Besides, the EC50 in assay [6] worked out at 51.6 µM.

For `CCOC(=O)C1=C(c2ccccc2F)NC(C)=C(C(=O)SC(C)C)C1CC` (racemic), the outcome in assay [1] and in assay [2] was inactive. Moreover, the Emax in assay [3] is 124%.

For the compound `CCOC(=O)C1=C(c2ccccc2)N=C(C)/C(=C(/O)SCC)C1CC` (centres undefined), the outcome in assay [1], in assay [2] and in assay [5] was inactive. Further, the Emax in assay [3] turned out to be 435%. Also, in assay [6], the concentration giving a half-maximal response (EC50) was 28.1 µM.

Take `CCOC(=O)C1=C(c2ccccc2)N=C(C)/C(=C(/O)OCC)C1C(OC)OC` (centres undefined): affinity at Adenosine receptor A3 was put at a Ki of 15.3 µM. The outcome in assay [1], in assay [2] and in assay [5] was inactive. The Emax in assay [3] was found to be 114%.

Turning to `CCOC(=O)C1=C(C2CCCCC2)NC(C)=C(C(=O)SCC)C1CC` (racemic), the result in assay [1] and in assay [2] was inactive. Further, the Emax in assay [3] was 87%.

As to `CCOC(=O)C1=C(c2cccc(Cl)c2)NC(C)=C(C(=O)SCCc2ccccc2)C1CC` (racemic), the outcome in assay [1] and in assay [2] was inactive. For the same compound, in assay [3], the Emax came out at 194%.

These data come from ChEMBL document CHEMBL1152227, “Structure-activity relationships of 1,4-dihydropyridines that act as enhancers of the vanilloid receptor 1 (TRPV1)” (Bioorg Med Chem, 2008).
